These molecules were tested against Prothrombin (Bos taurus, UniProt P00735) (assay: Bovine thrombin concentration at which clotting time was prolonged 2x over the control.). Conditions: read-out: I50.
Format: functional
Method in brief: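 Clotting assay at 25 °C. The read-out was the time from thrombin addition to clot formation.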

Row | IC50 [µM] | Structure (SMILES)
1 | 17 | CN(C)c1cccc2c(S(=O)(=O)NC(CCCNC(=N)N)C(=O)N3CCCc4ccccc43)cccc12 (stereo unspecified)
2 | 1100 | CC(C)NC(=O)C(CCCN=C(N)N)NS(=O)(=O)c1cccc2c(N(C)C)cccc12 (stereo unspecified)
3 | 0.8 | CCC1CCN(C(=O)C(CCCN=C(N)N)NS(=O)(=O)c2ccc3cc(OC(C)C)ccc3c2)CC1 (stereo unspecified)
4 | 20 | CCCCCCNC(=O)C(CCCN=C(N)N)NS(=O)(=O)c1cccc2c(N(C)C)cccc12 (stereo unspecified)
5 | 1 | CCC1CCN(C(=O)C(CCCN=C(N)N)NS(=O)(=O)c2cccc3ccc(C)cc23)CC1 (stereo unspecified)
6 | 50 | CN(C)c1cccc2c(S(=O)(=O)NC(CCCN=C(N)N)C(=O)NCc3ccccc3)cccc12 (stereo unspecified)
7 | 0.2 | CCC1CCN(C(=O)C(CCCNC(=N)N)NS(=O)(=O)c2cccc3c2oc2ccccc23)CC1 (stereo unspecified)
8 | 0.15 | CCC1CCN(C(=O)C(CCCNC(=N)N)NS(=O)(=O)c2ccc3c(c2)Oc2ccccc2O3)CC1 (stereo unspecified)
9 | 0.3 | CC1CCN(C(=O)C(CCCN=C(N)N)NS(=O)(=O)c2cccc3c(N(C)C)cccc23)CC1 (stereo unspecified)
10 | 100 | CN(C)c1cccc2c(S(=O)(=O)NC(CCCN=C(N)N)C(=O)N3CCC(c4ccccc4)CC3)cccc12 (stereo unspecified)
11 | 25 | CCC1CCN(C(=O)C(CCCN=C(N)N)NS(=O)(=O)c2ccc3c(c2)OCCO3)CC1 (stereo unspecified)
12 | 1 | CN(C)c1cccc2c(S(=O)(=O)NC(CCCNC(=N)N)C(=O)N3CCc4ccccc43)cccc12 (stereo unspecified)
13 | 0.075 | COc1ccc2cc(S(=O)(=O)NC(CCCN=C(N)N)C(=O)N3CCC(C)CC3)cc(OC)c2c1 (stereo unspecified)
14 | 4 | COc1cccc2cccc(S(=O)(=O)NC(CCCN=C(N)N)C(=O)N3CCC(C)CC3)c12 (stereo unspecified)
15 | 6 | CCC1CCN(C(=O)C(CCCNC(=N)N)NS(=O)(=O)c2cccc3c(C#N)cccc23)CC1 (stereo unspecified)
16 | 0.1 | CCC1CCN(C(=O)C(CCCNC(=N)N)NS(=O)(=O)c2cccc3c(N(C)C)cccc23)CC1 (stereo unspecified)
17 | 20 | N=C(N)NCCCC(NS(=O)(=O)c1ccc2ccccc2c1)C(=O)N1CCCCCC1 (stereo unspecified)
18 | 8 | CN(C)c1cccc2c(S(=O)(=O)NC(CCCN=C(N)N)C(=O)N3CCC(C)(C)CC3)cccc12 (stereo unspecified)
19 | 7 | N=C(N)NCCCC(NS(=O)(=O)c1ccc2c(c1)CCCC2)C(=O)N1CCCC1 (stereo unspecified)
20 | 1 | CCC1CCN(C(=O)C(CCCN=C(N)N)NS(=O)(=O)c2ccc3ccccc3c2)CC1 (stereo unspecified)
21 | 5 | CCOCCNC(=O)C(CCCN=C(N)N)NS(=O)(=O)c1cccc2c(N(C)C)cccc12 (stereo unspecified)
22 | 150 | CN(C)c1cccc2c(S(=O)(=O)NC(CCCNC(=N)N)C(=O)NCCc3ccccc3)cccc12 (stereo unspecified)
23 | 130 | CCCCCNC(=O)C(CCCN=C(N)N)NS(=O)(=O)c1cccc2c(N(C)C)cccc12 (stereo unspecified)

Row | IC50 [µM] | Structure (SMILES)
24 | 0.1 | CCC1CCN(C(=O)C(CCCNC(=N)N)NS(=O)(=O)c2ccc3ccc(OC)cc3c2)CC1 (stereo unspecified)
25 | 6 | CCC1CCN(C(=O)C(CCCN=C(N)N)NS(=O)(=O)c2ccc3ccc(O)cc3c2)CC1 (stereo unspecified)
26 | 4 | COC1CCN(C(=O)C(CCCN=C(N)N)NS(=O)(=O)c2cccc3c(N(C)C)cccc23)CC1 (stereo unspecified)
27 | 500 | COc1ccc(CNC(=O)C(CCCN=C(N)N)NS(=O)(=O)c2cccc3c(N(C)C)cccc23)cc1 (stereo unspecified)
28 | 0.4 | CCC1CCN(C(=O)C(CCCN=C(N)N)NS(=O)(=O)c2ccc3ccc(C)cc3c2)CC1 (stereo unspecified)
29 | 4.5 | CC1CCN(C(=O)C(CCCN=C(N)N)NS(=O)(=O)c2ccc3ccccc3c2)CC1 (stereo unspecified)
30 | 1 | CC(C)C1CCN(C(=O)C(CCCN=C(N)N)NS(=O)(=O)c2cccc3c(N(C)C)cccc23)CC1 (stereo unspecified)
31 | 6 | CCC1CCN(C(=O)C(CCCN=C(N)N)NS(=O)(=O)c2cccc3c(O)cccc23)CC1 (stereo unspecified)
32 | 1 | CC1CCN(C(=O)C(CCCNC(=N)N)NS(=O)(=O)c2cccc3c2CCCC3)CC1 (stereo unspecified)
33 | 7 | CN(Cc1ccccc1)C(=O)C(CCCN=C(N)N)NS(=O)(=O)c1cccc2c(N(C)C)cccc12 (stereo unspecified)
34 | 0.4 | CCC1CCN(C(=O)C(CCCNC(=N)N)NS(=O)(=O)c2cccc3c(OC(C)C)cccc23)CC1 (stereo unspecified)
35 | 0.5 | CCC1CCN(C(=O)C(CCCN=C(N)N)NS(=O)(=O)c2ccc3cc(C)ccc3c2)CC1 (stereo unspecified)
36 | 0.2 | CCC1CCN(C(=O)C(CCCNC(=N)N)NS(=O)(=O)c2ccc3cc(OC)ccc3c2)CC1 (stereo unspecified)
37 | 8 | CC1CCN(C(=O)C(CCCN=C(N)N)NS(=O)(=O)c2ccc3c(c2)OCCCO3)CC1 (stereo unspecified)
38 | 3.3 | CN(C)c1cccc2c(S(=O)(=O)NC(CCCNC(=N)N)C(=O)N3CCCC3)cccc12 (stereo unspecified)
39 | 0.7 | CCc1ccc2cc(S(=O)(=O)NC(CCCNC(=N)N)C(=O)N3CCC(CC)CC3)ccc2c1 (stereo unspecified)
40 | 0.3 | COc1cccc2c(S(=O)(=O)NC(CCCN=C(N)N)C(=O)N3CCC(C)CC3)cccc12 (stereo unspecified)
41 | 500 | CN(C)c1cccc2c(S(=O)(=O)NC(CCCNC(=N)N)C(=O)NC3CC3)cccc12 (stereo unspecified)
42 | 100 | CC(C)CNC(=O)C(CCCNC(=N)N)NS(=O)(=O)c1cccc2c(N(C)C)cccc12 (stereo unspecified)
43 | 2 | CCC1CCN(C(=O)C(CCCN=C(N)N)NS(=O)(=O)c2cccc3c(Cl)cccc23)CC1 (stereo unspecified)
44 | 0.7 | CCC1CCN(C(=O)C(CCCNC(=N)N)NS(=O)(=O)c2ccc3c(c2)CCCC3)CC1 (stereo unspecified)
45 | 5 | CCC1CCN(C(=O)C(CCCNC(=N)N)NS(=O)(=O)c2ccc3c(c2)OCCCO3)CC1 (stereo unspecified)
46 | 1.5 | CCC1CCN(C(=O)C(CCCN=C(N)N)NS(=O)(=O)c2ccc3c(c2)C(=O)c2ccccc2C3=O)CC1 (stereo unspecified)

Row | IC50 [µM] | Structure (SMILES)
47 | 0.3 | CCC1CCN(C(=O)C(CCCNC(=N)N)NS(=O)(=O)c2ccc3c(c2)Cc2ccccc2O3)CC1 (stereo unspecified)
48 | 2 | CN(C)c1cccc2c(S(=O)(=O)NC(CCCNC(=N)N)C(=O)N3CCCCCCCC3)cccc12 (stereo unspecified)
49 | 1.3 | CC1CCCCN1C(=O)C(CCCN=C(N)N)NS(=O)(=O)c1cccc2c(N(C)C)cccc12 (stereo unspecified)
50 | 0.67 | CN(C)c1cccc2c(S(=O)(=O)NC(CCCNC(=N)N)C(=O)N3Cc4ccccc4C3)cccc12 (stereo unspecified)
51 | 100 | CCCCCCCNC(=O)C(CCCNC(=N)N)NS(=O)(=O)c1cccc2c(N(C)C)cccc12 (stereo unspecified)
52 | 50 | CCCCN(C)C(=O)C(CCCNC(=N)N)NS(=O)(=O)c1ccc2ccccc2c1 (stereo unspecified)
53 | 1 | CN(C)c1cccc2c(S(=O)(=O)NC(CCCN=C(N)N)C(=O)N3CCCCCCC3)cccc12 (stereo unspecified)
54 | 40 | CCCCN(CCCC)C(=O)C(CCCNC(=N)N)NS(=O)(=O)c1cccc2c(N(C)C)cccc12 (stereo unspecified)
55 | 10 | N=C(N)NCCCC(NS(=O)(=O)c1cccc2ccccc12)C(=O)N1CCCCCC1 (stereo unspecified)
56 | 0.3 | CCC1CCN(C(=O)C(CCCNC(=N)N)NS(=O)(=O)c2ccc3c(c2)oc2ccccc23)CC1 (stereo unspecified)
57 | 4 | CC1CCN(C(=O)C(CCCN=C(N)N)NS(=O)(=O)c2cccc3ccccc23)CC1 (stereo unspecified)
58 | 20 | N=C(N)NCCCC(NS(=O)(=O)c1ccc2ccccc2c1)C(=O)N1CCOCC1 (stereo unspecified)
59 | 1 | CCCC1CCN(C(=O)C(CCCN=C(N)N)NS(=O)(=O)c2cccc3c(N(C)C)cccc23)CC1 (stereo unspecified)
60 | 2 | CCC1CCN(C(=O)C(CCCN=C(N)N)NS(=O)(=O)c2ccc(OC)c3ccccc23)CC1 (stereo unspecified)
61 | 40 | CN(C)c1cccc2c(S(=O)(=O)NC(CCCNC(=N)N)C(=O)NCC3CCCCC3)cccc12 (stereo unspecified)
62 | 50 | CCCCN(CC)C(=O)C(CCCN=C(N)N)NS(=O)(=O)c1cccc2c(N(C)C)cccc12 (stereo unspecified)
63 | 0.6 | CC1CCN(C(=O)C(CCCN=C(N)N)NS(=O)(=O)c2ccc3c(c2)CCCC3)CC1 (stereo unspecified)
64 | 0.6 | CCC1CCN(C(=O)C(CCCN=C(N)N)NS(=O)(=O)c2cccc3c(OC)cccc23)CC1 (stereo unspecified)
65 | 20 | CC1CN(C(=O)C(CCCN=C(N)N)NS(=O)(=O)c2cccc3c(N(C)C)cccc23)CC(C)O1 (stereo unspecified)
66 | 0.5 | CCC1CCN(C(=O)C(CCCN=C(N)N)NS(=O)(=O)c2cccc3c2CCCC3)CC1 (stereo unspecified)
67 | 5.5 | CCOc1cc2ccc(S(=O)(=O)NC(CCCN=C(N)N)C(=O)N3CCC(CC)CC3)cc2cc1OCC (stereo unspecified)
68 | 2 | CN(C)c1cccc2c(S(=O)(=O)NC(CCCNC(=N)N)C(=O)N3CCC(C(C)(C)C)CC3)cccc12 (stereo unspecified)
69 | 20 | CCC1CCN(C(=O)C(CCCN=C(N)N)NS(=O)(=O)c2ccc3ccc(=O)oc3c2)CC1 (stereo unspecified)

Row | IC50 [µM] | Structure (SMILES)
70 | 10 | CN(C)c1cccc2c(S(=O)(=O)NC(CCCN=C(N)N)C(=O)N3CC4CCCC(C4)C3)cccc12 (stereo unspecified)
71 | 6.5 | CC1CCCN(C(=O)C(CCCNC(=N)N)NS(=O)(=O)c2cccc3c(N(C)C)cccc23)C1 (stereo unspecified)
72 | 6.5 | N=C(N)NCCCC(NS(=O)(=O)c1cccc2c1CCCC2)C(=O)N1CCOCC1 (stereo unspecified)
73 | 5 | CCCCNC(=O)C(CCCN=C(N)N)NS(=O)(=O)c1ccc2c(c1)CCCC2 (stereo unspecified)
74 | 1 | CCC1CCN(C(=O)C(CCCN=C(N)N)NS(=O)(=O)c2cccc3c([N+](=O)[O-])cccc23)CC1 (stereo unspecified)
75 | 100 | N=C(N)NCCCC(NS(=O)(=O)c1cccc2ccccc12)C(=O)N1CCC(c2ccccc2)CC1 (stereo unspecified)
76 | 60 | COCCCNC(=O)C(CCCNC(=N)N)NS(=O)(=O)c1cccc2c(N(C)C)cccc12 (stereo unspecified)
77 | 2 | CN(C)c1cccc2c(S(=O)(=O)NC(CCCNC(=N)N)C(=O)N3CCSCC3)cccc12 (stereo unspecified)
78 | 0.1 | CCOc1cccc2c(S(=O)(=O)NC(CCCNC(=N)N)C(=O)N3CCC(CC)CC3)cccc12 (stereo unspecified)
79 | 1 | CCc1cc2cc(S(=O)(=O)NC(CCCN=C(N)N)C(=O)N3CCC(CC)CC3)ccc2oc1=O (stereo unspecified)
80 | 1 | CCC1CCN(C(=O)C(CCCN=C(N)N)NS(=O)(=O)c2cc(OC)c3ccccc3c2)CC1 (stereo unspecified)
81 | 1 | CCC1CCN(C(=O)C(CCCNC(=N)N)NS(=O)(=O)c2cccc3ccccc23)CC1 (stereo unspecified)
82 | 0.1 | CCC1CCN(C(=O)C(CCCNC(=N)N)NS(=O)(=O)c2cc(OC)c3cc(OC)ccc3c2)CC1 (stereo unspecified)
83 | 10 | CCC1CCN(C(=O)C(CCCN=C(N)N)NS(=O)(=O)c2ccc3cc4c(cc3c2)OCCO4)CC1 (stereo unspecified)
84 | 40 | COCCNC(=O)C(CCCN=C(N)N)NS(=O)(=O)c1cccc2c1CCCC2 (stereo unspecified)
85 | 100 | CCNC(=O)C(CCCN=C(N)N)NS(=O)(=O)c1cccc2c(N(C)C)cccc12 (stereo unspecified)
86 | 0.4 | CCC1CCN(C(=O)C(CCCN=C(N)N)NS(=O)(=O)c2ccc3ccccc3c2OC)CC1 (stereo unspecified)
87 | 0.1 | COc1ccc2ccc(S(=O)(=O)NC(CCCN=C(N)N)C(=O)N3CCC(C)CC3)cc2c1 (stereo unspecified)
88 | 0.6 | CN(C)c1cccc2c(S(=O)(=O)NC(CCCNC(=N)N)C(=O)N3CCOCC3)cccc12 (stereo unspecified)
89 | 2 | CN1CCN(C(=O)C(CCCN=C(N)N)NS(=O)(=O)c2cccc3c(N(C)C)cccc23)CC1 (stereo unspecified)
90 | 0.3 | CCC1CCN(C(=O)C(CCCN=C(N)N)NS(=O)(=O)c2cccc3c(N(CC)CC)cccc23)CC1 (stereo unspecified)
91 | 15 | CCC1CCN(C(=O)C(CCCNC(=N)N)NS(=O)(=O)c2ccc3c(c2)CCCO3)CC1 (stereo unspecified)

Reference: ChEMBL document CHEMBL1121484, “Thrombin inhibitors. 2. Amide derivatives of N alpha-substituted L-arginine” (J Med Chem, 1980)
